Test results from ChEMBL document CHEMBL3739331, “Synthesis and Bioactivities of Kanamycin B-Derived Cationic Amphiphiles” (J Med Chem, 2015).
≈ marks a conversion by molar mass, not a printed value.

Legend:
Format in all cases: functional
[1] = system: Candida albicans; experiment: Antifungal activity against azole-resistant Candida albicans ATCC 10231 after 48 hrs by microbroth dilution method; conditions: ATCC 10231, 48 h
Method in brief: (§1)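 Yeast MIC by broth microdilution, run in duplicate. The aminoglycoside compounds are read as MIC-0 (complete inhibition). Azoles are read as MIC-2 (50% inhibition).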

[2] = system: Candida albicans; experiment: Antifungal activity against azole-resistant Candida albicans ATCC 64124 after 48 hrs by microbroth dilution method; conditions: ATCC 64124, 48 h; method in brief: as §1
[3] = system: Candida albicans; experiment: Antifungal activity against azole-susceptible Candida albicans ATCC MYA-2876 after 48 hrs by microbroth dilution method; conditions: ATCC MYA-2876, 48 h; method in brief: as §1
[4] = system: Candida albicans; experiment: Antifungal activity against azole-resistant Candida albicans ATCC 90819 after 48 hrs by microbroth dilution method; conditions: ATCC 90819, 48 h; method in brief: as §1
[5] = system: Candida albicans; experiment: Antifungal activity against azole-susceptible Candida albicans ATCC MYA-2310 after 48 hrs by microbroth dilution method; conditions: ATCC MYA-2310, 48 h; method in brief: as §1
[6] = system: Candida albicans; experiment: Antifungal activity against azole-resistant Candida albicans MYA-1237 after 48 hrs by microbroth dilution method; conditions: MYA-1237, 48 h; method in brief: as §1
[7] = system: Candida albicans; experiment: Antifungal activity against azole-resistant Candida albicans MYA-1003 after 48 hrs by microbroth dilution method; conditions: MYA-1003, 48 h; method in brief: as §1
[8] = system: Aspergillus nidulans; experiment: Antifungal activity against Aspergillus nidulans ATCC 38163 after 48 hrs by microbroth dilution method; conditions: ATCC 38163, 48 h
Method in brief: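 Filamentous fungus MIC by broth microdilution, run in duplicate. All compounds are read as MIC-0 (complete inhibition).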

[9] = system: Klebsiella pneumoniae; experiment: Antibacterial activity against Klebsiella pneumoniae ATCC 27736 by microdilution method
Method in brief: (§2)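 Broth microdilution MIC against the named bacterial strain, reported in μg/mL; each determination run at least in duplicate.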

[10] = system: Bacillus subtilis; experiment: Antibacterial activity against Bacillus subtilis 168 by microdilution method; conditions: subsp. subtilis str. 168; method in brief: as §2
[11] = system: Listeria monocytogenes; experiment: Antibacterial activity against Listeria monocytogenes ATCC 19115 by microdilution method; method in brief: as §2
[12] = system: Staphylococcus aureus; experiment: Antibacterial activity against methicillin-resistant Staphylococcus aureus by microdilution method
Method in brief: (§3)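 Broth microdilution MIC, in μg/mL, against a panel of Gram-positive and Gram-negative strains. Run at least in duplicate.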

[13] = system: Mycolicibacterium smegmatis; experiment: Antibacterial activity against Mycobacterium smegmatis MC2 155 by microdilution method; conditions: str. MC2 155; method in brief: as §3
[14] = system: Staphylococcus aureus; experiment: Antibacterial activity against Staphylococcus aureus ATCC 29213 by microdilution method; method in brief: as §2
[15] = system: Staphylococcus aureus; experiment: Antibacterial activity against Staphylococcus aureus NRS382 (USA 100) by microdilution method; method in brief: as §2
[16] = system: Staphylococcus aureus; experiment: Antibacterial activity against Staphylococcus aureus NRS383 (USA 200) by microdilution method; method in brief: as §2
[17] = system: Staphylococcus aureus; experiment: Antibacterial activity against Staphylococcus aureus NRS385 (USA 300) by microdilution method; method in brief: as §3
[18] = system: Staphylococcus aureus; experiment: Antibacterial activity against Staphylococcus aureus NRS22 (USA 600) by microdilution method; method in brief: as §2
[19] = system: Staphylococcus epidermidis; experiment: Antibacterial activity against Staphylococcus epidermidis ATCC 12228 by microdilution method; method in brief: as §2
[20] = system: Enterococcus; experiment: Antibacterial activity against vancomycin-resistant Enterococcus by microdilution method; method in brief: as §3
[21] = system: Acinetobacter baumannii; experiment: Antibacterial activity against Acinetobacter baumannii ATCC 19606 by microdilution method; method in brief: as §2
[22] = system: Enterobacter cloacae; experiment: Antibacterial activity against Enterobacter cloacae ATCC 13047 by microdilution method; method in brief: as §2
[23] = system: Escherichia coli; experiment: Antibacterial activity against Escherichia coli MC1061 by microdilution method; method in brief: as §3
[24] = system: Pseudomonas aeruginosa; experiment: Antibacterial activity against Pseudomonas aeruginosa ATCC 27853 by microdilution method; method in brief: as §2
[25] = system: Salmonella enterica; experiment: Antibacterial activity against Salmonella enterica ATCC 14028 by microdilution method; method in brief: as §2

Structure (SMILES): OC(Cn1cncn1)(Cn1cncn1)c1ccc(F)cc1F [FLUCONAZOLE]
- MIC50 [1]: 62.5 µg/mL (≈ 204 µM)
- MIC50 [2]: 125 µg/mL (≈ 408 µM)
- MIC50 [3]: 15.6 µg/mL (≈ 50.9 µM)
- MIC50 [4]: > 125 µg/mL
- MIC50 [5]: > 125 µg/mL
- MIC50 [6]: 62.5 µg/mL (≈ 204 µM)
- MIC50 [7]: 62.5 µg/mL (≈ 204 µM)
- MIC [8]: > 62.5 µg/mL

Structure (SMILES): CCC(C)n1ncn(-c2ccc(N3CCN(c4ccc(OCC5COC(Cn6cncn6)(c6ccc(Cl)cc6Cl)O5)cc4)CC3)cc2)c1=O (configuration not stated) [ITRACONAZOLE]
- MIC50 [1]: 0.5 µg/mL (≈ 0.709 µM)
- MIC50 [2]: > 62.5 µg/mL
- MIC50 [3]: 7.8 µg/mL (≈ 11.1 µM)
- MIC50 [4]: 31.2 µg/mL (≈ 44.2 µM)
- MIC50 [6]: 31.2 µg/mL (≈ 44.2 µM)
- MIC50 [7]: 31.2 µg/mL (≈ 44.2 µM)
- MIC [8]: ≤ 1.95 µg/mL

Structure (SMILES): NC[C@H]1O[C@H](O[C@H]2[C@H](O)[C@@H](O[C@H]3O[C@H](CO)[C@@H](O)[C@H](N)[C@H]3O)[C@H](N)C[C@@H]2N)[C@H](O)[C@@H](O)[C@@H]1O [KANAMYCIN]
- MIC [9]: 16 µg/mL (≈ 33 µM)
- MIC [10]: 2 µg/mL (≈ 4.13 µM)
- MIC [11]: 128 µg/mL (≈ 264 µM)
- MIC [12]: 128 µg/mL (≈ 264 µM)
- MIC [13]: ≤ 0.25 µg/mL
- MIC [14]: > 128 µg/mL
- MIC [15]: > 128 µg/mL
- MIC [16]: > 128 µg/mL
- MIC [17]: > 128 µg/mL
- MIC [18]: > 128 µg/mL
- MIC [19]: 1 µg/mL (≈ 2.06 µM)
- MIC [20]: > 128 µg/mL
- MIC [21]: 4 µg/mL (≈ 8.26 µM)
- MIC [22]: 2 µg/mL (≈ 4.13 µM)
- MIC [23]: 8 µg/mL (≈ 16.5 µM)
- MIC [24]: > 128 µg/mL
- MIC [25]: 16 µg/mL (≈ 33 µM)
